The nature of data set [1]: Stability test of the 2 analytes in rat plasma. It counts as in vitro ADME. Put shortly: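 Rat plasma QC samples at low, middle and high levels were assayed in triplicate. They were MeOH-precipitated (1:3), spun at 4500 rpm and 4 °C for 10 min, dried and redissolved in MeOH. The processed samples were held in the autosampler for 12 h and then quantified by UPLC-MS/MS against oxacillin internal standard. Samples counted as stable if bias was within ±15% of nominal.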

The format of data set [2] is in vivo, Male Wistar Rats. To be noted: male, Wistar, rat, plasma, po, 800 mg/kg. Put shortly: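 Male Wistar rats (200–250 g) dosed orally with the prescription extract at 800 mg/kg. Plasma was stored at −80 °C, then precipitated with MeOH (1:3). Analysis was by UPLC-MS/MS MRM with oxacillin as internal standard. Parameters came from noncompartmental analysis, reported as mean ± SD.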

Setting [3] is: Normal temperature (auto-sampler 12 h), nominal conc 15.62 ng/mL.
Where [4] appears, read: Normal temperature (auto-sampler 12 h), nominal conc 31.25 ng/mL.
[5] abbreviates: −80 (storage at −80 °C), nominal conc 15.62 ng/mL.
Where [6] appears, read: −80 (storage at −80 °C), nominal conc 31.25 ng/mL.
Setting [7] is: −80 FT (three freeze–thaw cycles), nominal conc 15.62 ng/mL.
Where [8] appears, read: −80 FT (three freeze–thaw cycles), nominal conc 31.25 ng/mL.

We go through one compound from paper PMC10629916 (Journal of Food and Drug Analysis, 2023).

As to `C[C@@H]1O[C@@H](OC[C@H]2O[C@@H](Oc3cc(O)c4c(c3)O[C@H](c3ccc(O)cc3)CC4=O)[C@H](O)[C@@H](O)[C@@H]2O)[C@H](O)[C@H](O)[C@H]1O` [Narirutin], the “Accuracy (RE, %)” value is listed as 11.32% in data set [1] (setting [3]); −2.84% in data set [1] (setting [4]); −1.48% in data set [1] (−80 (storage at −80 °C), nominal conc 0.48 ng/mL); 9.87% in data set [1] (setting [5]); −3.53% in data set [1] (setting [6]); −3.82% in data set [1] (−80 FT (three freeze–thaw cycles), nominal conc 0.48 ng/mL). Moreover, the “Accuracy (RE, %)” value in data set [1] (setting [7]) is recorded as 12.58%; in data set [1] (setting [8]), −3.1%. The Observed is listed as 17.94 ± 0.15 in data set [1] (setting [3]); 31.04 ± 0.22 in data set [1] (setting [4]); 17.94 ± 0.15 in data set [1] (setting [5]); 31.04 ± 0.22 in data set [1] (setting [6]); 17.94 ± 0.15 in data set [1] (setting [7]); 31.04 ± 0.22 in data set [1] (setting [8]). In data set [2], this compound gave an AUC(0-inf) of 20.2 ± 11.9 ng·h/mL. The AUC(0-t) in data set [2] is 11 ± 5.91 ng·h/mL. This compound gave a Cmax in data set [2] of 3.29 ± 1.63 ng/mL. The compound further had an MRT inf in data set [2] of 8.22 ± 2.65 h. Moreover, in data set [2], the Tmax is 1.01 ± 1.22 h. For the same compound, in data set [2], the half-life was 286 ± 106 min.

A word on the AUC(0-inf): it is the area under the concentration-time curve extrapolated to infinity. High values mean more exposure, low ones less exposure. What is called AUC(0-t) is exposure summed from dosing to a finite time, without extrapolation to infinity. The low end stands for low exposure, the high end for high exposure. Usually Cmax stands for the highest concentration seen after dosing. For orientation: MRT inf means the average time that molecules of a dose stay in the body. For orientation: Tmax means the time at which the peak concentration occurs. The term half-life denotes how long it takes for the measured level to halve.
